# Paper PMC4759708 (CPT: Pharmacometrics & Systems Pharmacology, 2015)
# Values joined by “and” are separate entries in the source; they are usually repeats but may differ in a detail not shown here. Equal values may be shown once. Read-outs that look alike come from different tables or passages of the source.
# Assays:
# [1] = target: T1, p38α (Homo sapiens, UniProt Q16539); assay: In-house p38α inhibition, radiometric; format: biochemical; conditions: read-out: IC50 on p38α (radiometric); in-house studies
# [2] = Population pharmacokinetics of oral BCT197 in healthy volunteers; format: in vivo, human
# Outline: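 Healthy male and non-childbearing female volunteers aged 18–50 y (BMI 18–30 kg/m²) took ascending single doses or once-daily doses for 14 days. Oral solution was used for 0.1–3 mg and tablets for ≥5 mg. Plasma drug was fitted by nonlinear mixed-effects modelling (FOCE Lindström Bates), with lognormal between-subject variability and tablet mixed zero/first-order absorption. Bootstrap used 500 iterations.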
# [3] = Safety and tolerability in healthy subjects; format: in vivo, human; conditions: data not shown
# [4] = target: P-glycoprotein (Homo sapiens, UniProt P08183); assay: Caco-2 model of intestinal uptake/efflux; format: in vitro ADME; conditions: unpublished data
# [5] = test system: serum levels of TNFα; assay: Serum TNFα levels after in vivo intravenous LPS challenge; set-up: species or system human; conditions: data not shown
# Outline: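 Healthy subjects received a single oral dose, then an intravenous LPS challenge, and serum TNFα was measured. They fasted 10 h before dosing and 4 h after. Apart from the dosing fluid, no fluid was allowed from 2 h before to 2 h after dosing.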
# [6] = COPD patients; intermittent short-term dosing 75 mg on days 1 and 6; cited from earlier work
# [7] = test system: LPS-stimulated TNFα release; assay: LPS-stimulated TNFα release in the human whole blood assay; format: cell-based
# [8] = Tissue distribution in pigmented and albino rats; format: in vivo; conditions: pigmented vs albino, unpublished data
# [9] = target: T1, p38α; assay: In-house p38α inhibition, ELISA; format: biochemical; conditions: read-out: IC50 on p38α (ELISA); in-house studies
# [10] = Thermodynamic solubility; format: physicochemical
# [11] = test system: ex vivo LPS-induced TNFα secretion; format: in vivo, human
# Outline: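 Healthy adults received randomized, double-blind, placebo-controlled oral doses: ascending single doses of 0.1–75 mg, or once daily for 14 days. Blood was challenged with LPS ex vivo and TNFα measured. An indirect response model with negative feedback on outflow and a 24-h oscillatory baseline was fitted to drug and placebo data together. Individual Bayesian PK estimates served as input. IC50 was a fraction of predose baseline. Bootstrap used 500 iterations.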
# [12] = test system: LPS-stimulated TNFα release; conditions: read-out: IC50, TNFα release in the same (human whole blood) assay; cited from earlier work
# [13] = test system: LPS-stimulated TNFα ex vivo; conditions: patients treated, same bioassay; cited from earlier work
# [14] = population mean, final estimate
# T1 sequence (Q16539 whole entry): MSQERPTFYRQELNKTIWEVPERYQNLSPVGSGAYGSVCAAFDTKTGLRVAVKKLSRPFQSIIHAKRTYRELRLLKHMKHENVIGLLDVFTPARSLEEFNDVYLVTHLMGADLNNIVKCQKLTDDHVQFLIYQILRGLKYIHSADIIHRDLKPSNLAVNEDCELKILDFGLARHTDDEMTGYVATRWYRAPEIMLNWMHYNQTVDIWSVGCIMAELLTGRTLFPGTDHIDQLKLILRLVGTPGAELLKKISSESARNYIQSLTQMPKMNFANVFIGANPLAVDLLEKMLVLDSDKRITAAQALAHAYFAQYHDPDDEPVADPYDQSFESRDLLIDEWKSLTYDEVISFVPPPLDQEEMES
# Chain of P-glycoprotein (P08183 whole entry): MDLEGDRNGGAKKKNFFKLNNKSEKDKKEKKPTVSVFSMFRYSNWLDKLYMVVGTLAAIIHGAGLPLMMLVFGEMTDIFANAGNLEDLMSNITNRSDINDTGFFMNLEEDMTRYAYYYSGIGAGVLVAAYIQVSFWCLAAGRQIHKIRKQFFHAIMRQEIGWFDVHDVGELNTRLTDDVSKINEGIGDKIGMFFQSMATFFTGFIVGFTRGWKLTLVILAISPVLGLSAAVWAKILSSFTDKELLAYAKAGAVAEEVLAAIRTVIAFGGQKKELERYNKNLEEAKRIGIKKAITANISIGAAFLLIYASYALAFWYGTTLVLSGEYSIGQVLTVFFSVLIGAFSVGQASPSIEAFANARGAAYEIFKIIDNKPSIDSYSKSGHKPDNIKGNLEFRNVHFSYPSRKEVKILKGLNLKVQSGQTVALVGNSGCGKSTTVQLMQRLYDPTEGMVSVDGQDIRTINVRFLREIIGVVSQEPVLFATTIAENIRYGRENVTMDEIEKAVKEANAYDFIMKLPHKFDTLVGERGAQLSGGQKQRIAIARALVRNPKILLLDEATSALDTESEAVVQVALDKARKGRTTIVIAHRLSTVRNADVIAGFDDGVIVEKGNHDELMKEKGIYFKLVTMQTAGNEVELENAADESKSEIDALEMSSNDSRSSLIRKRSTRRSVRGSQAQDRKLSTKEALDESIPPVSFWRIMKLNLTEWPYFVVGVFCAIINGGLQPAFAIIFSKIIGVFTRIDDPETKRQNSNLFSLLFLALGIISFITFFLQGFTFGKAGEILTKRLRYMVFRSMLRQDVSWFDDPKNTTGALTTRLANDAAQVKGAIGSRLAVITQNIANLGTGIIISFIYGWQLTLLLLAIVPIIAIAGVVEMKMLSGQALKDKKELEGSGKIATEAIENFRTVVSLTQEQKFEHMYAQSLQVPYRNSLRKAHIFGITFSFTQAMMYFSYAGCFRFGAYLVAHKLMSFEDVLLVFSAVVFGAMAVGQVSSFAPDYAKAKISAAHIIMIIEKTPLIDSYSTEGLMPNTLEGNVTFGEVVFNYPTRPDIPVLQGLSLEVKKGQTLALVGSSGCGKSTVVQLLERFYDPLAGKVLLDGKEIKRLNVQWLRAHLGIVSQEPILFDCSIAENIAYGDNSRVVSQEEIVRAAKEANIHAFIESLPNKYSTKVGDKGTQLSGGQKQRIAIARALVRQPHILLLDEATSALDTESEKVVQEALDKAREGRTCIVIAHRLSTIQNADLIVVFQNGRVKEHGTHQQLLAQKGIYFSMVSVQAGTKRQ
smiles,measurement,setting,value
Cc1ccc(C(=O)NC2CC2)cc1-n1ncc(C(=O)c2cccc(C#N)c2)c1N [BCT197],IC50,[1],37 nM
same,"Bmax, total binding capacity (tissue binding)",[2]; bootstrap median and 90% CI,507 [308;806] µg
same,"K1b, first order transfer rate from central compartment into shunt compartment",[2]; bootstrap median and 90% CI,0.0105 [0.00791;0.0132] 1/h
same,"Kt=Kint1, first-order oral absorption rate constant of tablet",[2]; bootstrap median and 90% CI,1.13 [0.934;1.42] 1/h
same,"Rate, zero order oral absorption rate (tablet)",[2]; bootstrap median and 90% CI,2310 [2170;2530] µg/h
same,"V1/F, volume of central compartment",[2]; bootstrap median and 90% CI,71.5 [58.1;98.7] L
same,"fc, fraction of oral dose (tablet) absorbed in a zero-order fashion",[2]; bootstrap median and 90% CI,0.342 [0.291;0.392]
same,"CL/F, oral drug clearance","[2]; bootstrap median and 90% CI, 500 iterations",1.77 [1.47;2.05] L/h
same,rise in drug levels in reaching steady-state,"[2]; once-daily regimen, on average",3 fold
same,time of double peak behavior postdose,[2]; plasma concentration profile,18 to 24 h
same,"Bmax, total binding capacity (tissue binding)",[2]; [14],500 µg
same,"K1b, first order transfer rate from central compartment into shunt compartment",[2]; [14],0.0106 h⁻¹
same,"Kt=Kint1, first-order oral absorption rate constant of tablet",[2]; [14],1.12 h⁻¹
same,"V1/F, volume of central compartment",[2]; [14],71.9 L
same,"V2/F, volume of peripheral compartment",[2]; [14],25.5 L
same,"CL/F, oral drug clearance","[2]; population mean, final estimate, healthy volunteers, oral 0.1-75 mg",1.76 L/h
same,"fc, fraction of oral dose (tablet) absorbed in a zero-order fashion","[2]; population mean, final estimate, modeled in logit domain and back transformed",0.344
same,"Ks, first-order oral absorption rate constant of solution","[2]; population mean, fixed",5 (fixed) 1/h
same,"Tlag, absorption lag time","[2]; population mean, fixed",0.232 (fixed) h
same,"Tpump, shunt compartment emptying lag time","[2]; population mean, fixed",18 (fixed) h
same,fraction (fc) of dose absorbed by the first-order process,"[2]; tablets, mixed-order absorption model, on average",66%
same,"Tolerability, continuous dosing",[3]; continuous dosing of 10 mg,acneiform skin rashes
same,"Tolerability, single high doses",[3]; single high doses up to 75 mg,well tolerated
same,"saturation of low-affinity efflux pump, most likely P-glycoprotein",[4],not saturated up to 0.1 mg/mL
same,inhibition of serum levels of TNFα following in vivo intravenous LPS challenge,[5]; single oral administration of 20 mg,96%
same,inhibition of serum levels of TNFα following in vivo intravenous LPS challenge,[5]; single oral administration of 75 mg,97%
same,lung function (FEV1),[6],marked improvement
same,IC50,"[7]; read-out: IC50 (total drug), LPS-stimulated TNFα release, human whole blood assay, total drug",51 nM
same,IC50,"[7]; read-out: free IC50, LPS-stimulated TNFα release, human whole blood assay, free drug",24 nM
same,tissue distribution / retention in melanin-containing tissues,[8],remained much longer detectable in the skin and eye of the pigmented but not albino animal
same,IC50,[9],12 nM
same,pH-independent thermodynamic solubility,[10],~0.2 mg/mL
same,"IC50, concentration at half maximum inhibition",[11]; bootstrap median and 90% CI,44.3 [30.6;65.5] µg/L
same,"Imax, maximum inhibition",[11]; bootstrap median and 90% CI,0.668 [0.6121;0.752]
same,"Kout, first order degradation rate of drug response",[11]; bootstrap median and 90% CI,0.353 [0.170;0.592] 1/h
same,"Ktol, first order production rate of negative feedback",[11]; bootstrap median and 90% CI,0.00281 [0.00173;0.00529] 1/h
same,"Maximum inhibition from baseline (Imax), plateau in the typical individual",[11]; ex vivo LPS-induced TNFα secretion,about 66%
same,"t1/2,ktol (rate constant governing tolerance)","[11]; human, in vivo",252 h
same,"Imax, maximum inhibition",[11]; [14],0.663
same,"Kout, first order degradation rate of drug response",[11]; [14],0.348 h⁻¹
same,"Ktol, first order production rate of negative feedback",[11]; [14],0.00276 h⁻¹
same,"IC50, concentration at half maximum inhibition","[11]; population mean, final estimate, plasma concentration, modeled as fraction of predose baseline",44 µg/L and 44.3 µg/L
same,"t1/2,kout (hysteresis in drug effect)",[11]; single dose,2 h
CNC(=O)c1ccc(C)c(-n2c(C)cc(OCc3ccc(F)cc3F)c(Br)c2=O)c1 [PH‐797804],IC50,[12],85 nM
Cc1c(F)cc(C(=O)NC2CC2)cc1-c1ccc(C(=O)NCC(C)(C)C)cn1 [losmapimod],IC50,[12],25 nM
"O=C(Nc1c(Cl)cncc1Cl)c1ccc(OC(F)F)c(OCC2CC2)c1 [rofluminast, roflumilast]",TNFα levels ex vivo,[13],significant suppression
